As a reminder, the inhibition is the share of the control response that was lost under treatment. For orientation: IC50 means the concentration needed to halve the response being measured.

Data on 31 compounds can be found in ChEMBL document CHEMBL4622947, “Synthesis and anti-inflammatory activity of 2-oxo-2H-chromenyl and 2H-chromenyl-5-oxo-2,5-dihydrofuran-3-carboxylates” (Bioorg Med Chem Lett, 2020).

Each structure is given as a SMILES string. Calls of active or inactive are those of the source. No cut-off for these calls is given here.

Data set [1] relates to U-937. In words: Antiinflammatory activity in human U937 cells assessed as inhibition of PMA/LPS-stimulated IL-6 production at 20 uM after 24 hrs by ELISA. It is filed as functional, cell-based. A general note: An ELISA detects its analyte on a solid surface through an enzyme-linked reagent.
A short description of data set [2]: Cytotoxicity against human U937 cells assessed as cell viability at 20 uM relative to control. Type of data set: cell-based, U-937. The note with it: read-out: Activity.
Data set [3] concerns U-937. In words: Antiinflammatory activity in human U937 cells assessed as inhibition of PMA/LPS-stimulated TNFalpha production after 24 hrs by ELISA. Type of data set: functional, cell-based. As to conditions: U-937, 24 h. An outline of the steps:
(§1)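 TNF-α from U937 cells was quantified by ELISA. Percent inhibition was read at 20 μM, and IC50 (μM) was reported as mean ± error.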

Data set [4] concerns U-937. In words: Antiinflammatory activity in human U937 cells assessed as inhibition of PMA/LPS-stimulated TNFalpha production at 20 uM after 24 hrs by ELISA relative to control. Type of data set: functional. As to conditions: U-937, 24 h. In outline:
as §1

In data set [5] the test system is U-937. Put plainly: Antiinflammatory activity in human U937 cells assessed as inhibition of PMA/LPS-stimulated TNFalpha production at 1 uM after 24 hrs by ELISA relative to control. It is filed as functional. The note with it: U-937, 24 h.
Data set [6] concerns Mus musculus. In words: Antiinflammatory activity in BALB/c mouse assessed as inhibition of LPS-induced TNFalpha production at 100 mg/kg, administered for 3 days followed by LPS stimulation by ELISA. It is filed as functional, organism-based. An outline of the steps: (§2)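 BALB/c mice were pre-treated with 100 mg/kg test compound for three consecutive days, then challenged with LPS at 10 mg/kg IP. Serum TNF-α and IL-6 were measured by ELISA and compared with LPS-only and vehicle control groups. Values are mean ± S.E.M., n = 5.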

The subject of data set [7] is Mus musculus. Put plainly: Antiinflammatory activity in BALB/c mouse assessed as inhibition of LPS-induced IL6 production at 100 mg/kg, administered for 3 days followed by LPS stimulation by ELISA. Type of data set: functional, organism-based. In outline:
as §2

Regarding `CCOC(=O)C1=C(OCC)C(=O)OC1C1=C(Cl)c2cc(Br)ccc2OC1` (configuration not stated), the inhibition result with U-937 [1] is “inactive”. For the same compound, the viability at 20 µM in data set [2] was determined as 87.2%. Moreover, the IC50 with U-937 [3] was 3260 nM. In addition, in the data set on U-937 [4], the inhibition at 20 µM is 73.3%.
Regarding `COC(=O)C1=C(OC)C(=O)OC1c1c(Cl)c2cc(C)c(C)cc2oc1=O` (configuration not stated), the inhibition result in the data set with U-937 [1] was “inactive”. For the same compound, the viability at 20 µM in data set [2] amounted to 75.9%. Moreover, the inhibition at 20 µM with U-937 [4] was 34.9%.
Regarding `CCOC(=O)C1=C(OCC)C(=O)OC1c1c(Cl)c2cc(C)ccc2oc1=O` (configuration not stated), the inhibition entry in the data set with U-937 [1] was “inactive”. In addition, in data set [2], the viability at 20 µM came out at 79.8%. Further, the inhibition at 20 µM with U-937 [4] is 32.3%.
As for `CCOC(=O)C1=C(OCC)C(=O)OC1C1=C(Cl)c2c(ccc(C)c2C)OC1` (configuration not stated), in the data set with U-937 [1], the inhibition entry is “inactive”. The viability at 20 µM in data set [2] is 85.2%. Further, in the data set with U-937 [4], the inhibition at 20 µM came to 29.7%.
For the compound `COC(=O)C1=C(OC)C(=O)OC1c1c(Cl)c2cc(Cl)ccc2oc1=O` (configuration not stated), the inhibition result in the data set with U-937 [1] was “inactive”. The viability at 20 µM in data set [2] was 93.1%. In the data set with U-937 [3], the IC50 was 6240 nM. The inhibition at 20 µM with U-937 [4] turned out to be 75%.
Turning to `COC(=O)C1=C(OC)C(=O)OC1C1=C(Cl)c2cc(C)c(C)cc2OC1` (configuration not stated), the inhibition entry in the data set on U-937 [1] is “inactive”. In addition, the viability at 20 µM in data set [2] worked out at 90.7%. For the same compound, the inhibition at 20 µM in the data set with U-937 [4] came to 49.7%.
For `COC(=O)C1=C(OC)C(=O)OC1C1=C(Cl)c2cc(Br)ccc2OC1` (configuration not stated), the inhibition entry in the data set on U-937 [1] was “inactive”. The viability at 20 µM in data set [2] was 94.3%. In the data set on U-937 [3], the IC50 turned out to be 13000 nM. Also, the inhibition at 20 µM in the data set with U-937 [4] is 80.2%.
For `COC(=O)C1=C(OC)C(=O)OC1C1=C(Cl)c2ccc3ccccc3c2OC1` (configuration not stated), the inhibition entry with U-937 [1] was “inactive”. The viability at 20 µM in data set [2] was determined as 80.2%. Moreover, in the data set with U-937 [4], the inhibition at 20 µM stood at 29.1%.
On the same counts, the results for `COC(=O)C1=C(OC)C(=O)OC1C1=C(Cl)c2ccc(C)c(C)c2OC1` (configuration not stated) are “inactive”, 93.8% and 45.7%.
For the compound `CCOC(=O)C1=C(OCC)C(=O)OC1c1c(Cl)c2cc(Br)ccc2oc1=O` (configuration not stated), the inhibition entry with U-937 [1] is “inactive”. Moreover, in data set [2], the viability at 20 µM amounted to 83%. Further, the IC50 with U-937 [3] was 47 nM. Also, the inhibition at 20 µM in the data set with U-937 [4] is 91%.
As for `C[C@]12C=CC(=O)C=C1CC[C@@H]1[C@@H]2[C@@H](O)C[C@@]2(C)[C@H]1CC[C@]2(O)C(=O)CO` [PREDNISOLONE], the inhibition at 1 µM in the data set with U-937 [5] came to 98%. Moreover, the IC50 with U-937 [3] came out at 33 nM.
On to `COC(=O)C1=C(OC)C(=O)OC1c1c(Cl)c2cc(Br)ccc2oc1=O` (configuration not stated), for which, in the data set with U-937 [1], the inhibition result is “inactive”. Also, in data set [2], the viability at 20 µM was 85.3%. Further, the IC50 in the data set on U-937 [3] is 70 nM. Also, the inhibition at 20 µM in the data set with U-937 [4] was 76.9%.
As for `CCOC(=O)C1=C(OCC)C(=O)OC1c1c(Cl)c2cc(Cl)ccc2oc1=O` (configuration not stated), the inhibition result in the data set with U-937 [1] is “inactive”. Besides, the viability at 20 µM in data set [2] came to 90.7%. Besides, the inhibition entry with Mus musculus [6] and in the data set with Mus musculus [7] was “Active” throughout. Also, the IC50 in the data set with U-937 [3] is 423 nM. The inhibition at 20 µM in the data set on U-937 [4] stood at 97.1%.
As for `COC(=O)C1=C(OC)C(=O)OC1C1=C(Cl)c2cc(C)ccc2OC1` (configuration not stated), the inhibition entry in the data set on U-937 [1] is “inactive”. In addition, the viability at 20 µM in data set [2] was found to be 88.5%. The inhibition at 20 µM in the data set with U-937 [4] turned out to be 35.6%.
Taken in the same sequence, the figures for `CCOC(=O)C1=C(OCC)C(=O)OC1c1c(Cl)c2cc(C)c(C)cc2oc1=O` (configuration not stated) were “inactive”, 79% and 26.8%.
`COC(=O)C1=C(OC)C(=O)OC1c1c(Cl)c2ccccc2oc1=O` (configuration not stated): the inhibition result in the data set on U-937 [1] is “inactive”. For the same compound, in data set [2], the viability at 20 µM came out at 78.3%. Further, the inhibition at 20 µM in the data set with U-937 [4] is 27.1%.
Taken in the same sequence, the figures for `CCOC(=O)C1=C(OCC)C(=O)OC1C1=C(Cl)c2ccc(C)c(C)c2OC1` (configuration not stated) were “inactive”, 89.9% and 23.3%.
Taken in the same sequence, the figures for `CCOC(=O)C1=C(OCC)C(=O)OC1C1=C(Cl)c2ccccc2OC1` (configuration not stated) were “inactive”, 88.9% and 50.6%.
On the same counts, the results for `COC(=O)C1=C(OC)C(=O)OC1c1c(Cl)c2cc(-c3ccccc3)ccc2oc1=O` (configuration not stated) are “inactive”, 82.3% and 44.2%.
Consider `COC(=O)C1=C(OC)C(=O)OC1c1c(Cl)c2cc(C)ccc2oc1=O` (configuration not stated), for which the inhibition entry in the data set on U-937 [1] is “inactive”. Moreover, in data set [2], the viability at 20 µM amounted to 84.3%. Moreover, the inhibition at 20 µM with U-937 [4] is 14.8%.
For the compound `COC(=O)C1=C(OC)C(=O)OC1c1c(Cl)c2cc(C)cc(C)c2oc1=O` (configuration not stated), in the data set on U-937 [1], the inhibition result is “inactive”. Further, in data set [2], the viability at 20 µM amounted to 86.1%. Also, the inhibition at 20 µM with U-937 [4] is 44.9%.
On the same counts, the results for `CCOC(=O)C1=C(OCC)C(=O)OC1c1c(Cl)c2cc(-c3ccccc3)ccc2oc1=O` (configuration not stated) are “inactive”, 83.1% and 20%.
Regarding `CCOC(=O)C1=C(OCC)C(=O)OC1C1=C(Cl)c2cc(Cl)ccc2OC1` (configuration not stated), the inhibition entry in the data set on U-937 [1] was “inactive”. Further, the viability at 20 µM in data set [2] was 79.4%. Moreover, the IC50 in the data set with U-937 [3] came out at 10600 nM. The inhibition at 20 µM in the data set on U-937 [4] came out at 75.9%.
As to `CCOC(=O)C1=C(OCC)C(=O)OC1C1=C(Cl)c2cc(C)ccc2OC1` (configuration not stated), the inhibition entry with U-937 [1] is “inactive”. In addition, the viability at 20 µM in data set [2] was determined as 81.6%. Also, the inhibition at 20 µM in the data set with U-937 [4] amounted to 6.4%.
Turning to `CCOC(=O)C1=C(OCC)C(=O)OC1c1c(Cl)c2cc(C)cc(C)c2oc1=O` (configuration not stated), in the data set on U-937 [1], the inhibition result is “inactive”. For the same compound, the viability at 20 µM in data set [2] stood at 96.8%. Besides, in the data set on U-937 [3], the IC50 was 1110 nM. For the same compound, the inhibition at 20 µM with U-937 [4] was determined as 80.2%.
`COC(=O)C1=C(OC)C(=O)OC1C1=C(Cl)c2c(ccc(C)c2C)OC1` (configuration not stated): the inhibition result with U-937 [1] is “inactive”. Further, in data set [2], the viability at 20 µM amounted to 92.1%. The inhibition entry with Mus musculus [6] and in the data set on Mus musculus [7] was “Active” in each case. Besides, in the data set on U-937 [3], the IC50 came out at 142 nM. Besides, in the data set on U-937 [4], the inhibition at 20 µM was found to be 70.4%.
As for `COC(=O)C1=C(OC)C(=O)OC1C1=C(Cl)c2cc(Cl)ccc2OC1` (configuration not stated), the inhibition result in the data set with U-937 [1] was “inactive”. The viability at 20 µM in data set [2] was determined as 84.6%. Moreover, the inhibition at 20 µM with U-937 [4] is 19.4%.
For the compound `CCOC(=O)C1=C(OCC)C(=O)OC1C1=C(Cl)c2cc(C)c(C)cc2OC1` (configuration not stated), the inhibition result in the data set with U-937 [1] is “inactive”. In addition, the viability at 20 µM in data set [2] worked out at 93.4%. Also, the IC50 in the data set with U-937 [3] is 11200 nM. Besides, the inhibition at 20 µM in the data set with U-937 [4] worked out at 96.1%.
Take `CCOC(=O)C1=C(OCC)C(=O)OC1C1=C(Cl)c2ccc3ccccc3c2OC1` (configuration not stated): the inhibition entry in the data set on U-937 [1] was “inactive”. The viability at 20 µM in data set [2] stood at 83.6%. The inhibition at 20 µM in the data set on U-937 [4] turned out to be 4.1%.
Taken in the same sequence, the figures for `CCOC(=O)C1=C(OCC)C(=O)OC1c1c(Cl)c2ccccc2oc1=O` (configuration not stated) were “inactive”, 75.9% and 40.7%.
Turning to `COC(=O)C1=C(OC)C(=O)OC1C1=C(Cl)c2ccccc2OC1` (configuration not stated), in the data set on U-937 [1], the inhibition entry is “inactive”. For the same compound, the viability at 20 µM in data set [2] worked out at 88.1%. In addition, the IC50 with U-937 [3] was 18700 nM. The inhibition at 20 µM with U-937 [4] was 95.5%.
